The results in this text go back to ChEMBL document CHEMBL1129030, “Potent, selective, orally active 3-oxo-1,4-benzodiazepine GPIIb/IIIa integrin antagonists” (J Med Chem, 1996).

Several values for one entry are separate records, joined by “and”; a condition that tells them apart may be missing. Equal values may be shown once.

Experiment [1] addresses Integrin alpha-IIb/beta-3 (Homo sapiens, UniProt P05106+P08514). Nature of the experiment: Inhibition of binding to purified integrin alphaIIb-beta3 of human platelets.
The species entered for another experiment is Homo sapiens. Nature of the experiment: In vitro Inhibitory activity against patelet aggregation in human platelet-rich plasma induced by ADP. Type of experiment: functional.
Experiment [2] is filed under the species Canis familiaris. Nature of the experiment: Duration for maximal inhibition of platelet aggregation in canine. Type of experiment: functional, Canis lupus familiaris. In short, it runs like this: (§1)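 Conscious dogs dosed either by intravenous bolus or by short intraduodenal infusion through a catheter, at 0.3–3 mg/kg. Blood was drawn serially for up to 390 min. Platelet aggregation was measured ex vivo in collagen-stimulated canine whole blood. The readouts were maximal % inhibition, time to maximal inhibition, duration of maximal inhibition, and % inhibition at 390 min.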

Experiment [3] has as its system Canis familiaris. Nature of the experiment: Ex vivo inhibition of platelet aggregation in canine whole blood/collagen at a dose of 3 mg/kg after i.d. administration; range is 90-100. In kind it is functional. Conditions: Canis lupus familiaris, route intraduodenal. In short, it runs like this:
as §1

Experiment [4] deals with Canis familiaris. Nature of the experiment: Ex vivo inhibition of platelet aggregation in canine whole blood/collagen at a dose of 0.3 mg/kg after i.v. administration; range is 90-100. In kind it is functional. As to conditions: Canis lupus familiaris, route intravenous. An outline of the steps: as §1
The species named for experiment [5] is Canis familiaris. Nature of the experiment: Time required for maximal inhibition of platelet aggregation in canine. Type of experiment: functional, Canis lupus familiaris. In short, it runs like this:
as §1

Experiment [6] deals with Canis familiaris. Nature of the experiment: Ex vivo inhibition of platelet aggregation in canine whole blood/collagen at a dose of 0.3 mg/kg after i.d. administration at 390 min. Type of experiment: functional. As to conditions: Canis lupus familiaris, 6.5 h, route intraduodenal. An outline of the steps:
as §1

Experiment [7] has as its system Canis familiaris. Nature of the experiment: Ex vivo inhibition of platelet aggregation in canine whole blood/collagen at a dose of 0.3 mg/kg after i.v. administration at 390 min. In kind it is functional. Conditions: Canis lupus familiaris, 6.5 h, route intravenous. An outline of the steps:
as §1

Experiment [8] relates to Canis familiaris. Nature of the experiment: Ex vivo inhibition of platelet aggregation in canine whole blood/collagen at a dose of 0.3 mg/kg after i.d. administration; […]. Type of experiment: functional. As to conditions: Canis lupus familiaris, route intraduodenal. An outline of the steps:
as §1

Chain of Integrin alpha-IIb/beta-3 (P05106 27-788 limits assumed): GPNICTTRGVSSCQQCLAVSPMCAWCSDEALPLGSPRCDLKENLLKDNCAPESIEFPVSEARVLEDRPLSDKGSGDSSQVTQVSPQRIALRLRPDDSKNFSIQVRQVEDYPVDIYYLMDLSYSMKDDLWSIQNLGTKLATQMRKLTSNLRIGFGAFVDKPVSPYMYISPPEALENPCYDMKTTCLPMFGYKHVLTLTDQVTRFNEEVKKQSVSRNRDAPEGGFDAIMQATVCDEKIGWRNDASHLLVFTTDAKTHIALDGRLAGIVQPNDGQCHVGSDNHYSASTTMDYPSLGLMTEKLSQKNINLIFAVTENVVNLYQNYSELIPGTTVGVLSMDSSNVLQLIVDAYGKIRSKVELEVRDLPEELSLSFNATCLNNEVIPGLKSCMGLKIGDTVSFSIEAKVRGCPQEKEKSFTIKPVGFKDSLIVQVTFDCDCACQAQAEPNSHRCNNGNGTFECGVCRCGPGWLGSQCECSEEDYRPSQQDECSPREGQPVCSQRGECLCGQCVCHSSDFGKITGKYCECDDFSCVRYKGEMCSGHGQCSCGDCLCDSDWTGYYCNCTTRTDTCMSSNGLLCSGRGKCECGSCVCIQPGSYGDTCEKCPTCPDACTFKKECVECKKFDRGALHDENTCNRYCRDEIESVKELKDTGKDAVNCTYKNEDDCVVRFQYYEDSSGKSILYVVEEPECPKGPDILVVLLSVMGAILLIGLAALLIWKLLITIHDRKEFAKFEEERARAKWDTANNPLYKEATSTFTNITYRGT
Chain of Integrin alpha-IIb/beta-3 (P08514 32-887 limits assumed): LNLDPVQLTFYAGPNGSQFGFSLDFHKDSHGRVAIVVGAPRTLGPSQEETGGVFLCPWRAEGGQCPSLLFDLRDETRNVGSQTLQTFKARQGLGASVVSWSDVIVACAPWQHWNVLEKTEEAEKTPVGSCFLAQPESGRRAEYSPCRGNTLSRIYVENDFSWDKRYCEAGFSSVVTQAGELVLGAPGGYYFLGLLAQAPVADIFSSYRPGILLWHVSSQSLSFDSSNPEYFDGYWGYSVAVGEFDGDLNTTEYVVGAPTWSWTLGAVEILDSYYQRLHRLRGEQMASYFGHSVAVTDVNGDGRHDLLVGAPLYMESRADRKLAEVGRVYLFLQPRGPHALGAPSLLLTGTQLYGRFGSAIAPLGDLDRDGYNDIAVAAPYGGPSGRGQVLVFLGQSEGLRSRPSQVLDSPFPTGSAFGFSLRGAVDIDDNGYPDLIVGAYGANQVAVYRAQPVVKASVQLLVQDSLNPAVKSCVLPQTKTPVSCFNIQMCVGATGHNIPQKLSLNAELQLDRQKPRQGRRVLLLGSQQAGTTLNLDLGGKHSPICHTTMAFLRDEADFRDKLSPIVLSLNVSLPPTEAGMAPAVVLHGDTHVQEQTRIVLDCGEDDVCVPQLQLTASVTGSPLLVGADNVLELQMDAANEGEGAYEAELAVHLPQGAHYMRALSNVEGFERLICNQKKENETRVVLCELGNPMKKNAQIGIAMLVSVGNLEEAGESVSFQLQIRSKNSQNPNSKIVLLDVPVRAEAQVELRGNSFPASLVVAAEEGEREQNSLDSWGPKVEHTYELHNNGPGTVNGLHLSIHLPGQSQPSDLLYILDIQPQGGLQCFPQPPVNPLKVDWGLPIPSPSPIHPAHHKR
Chain of Integrin alpha-IIb/beta-3 (P08514 891-1039 limits assumed): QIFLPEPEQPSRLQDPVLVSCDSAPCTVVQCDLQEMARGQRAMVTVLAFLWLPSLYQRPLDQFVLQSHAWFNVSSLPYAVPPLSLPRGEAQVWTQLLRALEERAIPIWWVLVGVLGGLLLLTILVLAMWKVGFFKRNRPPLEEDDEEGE

What is called Ki is a dissociation constant, usually derived from enzyme kinetics or from competition with a known ligand. Lower therefore signals higher affinity. What is called IC50 is the concentration that gives 50% inhibition. Low values mean inhibition by little substance, high ones a need for much substance. Turning to `CN(CCCC1CCNCC1)C(=O)c1ccc2c(c1)CN(CCc1ccccc1)C(=O)C(CC(=O)O)N2` (configuration not stated), in experiment [1], the affinity corresponds to a Ki of 8 nM. In the experiment filed under Homo sapiens, this molecule gave an IC50 of 60 nM.

The inhibition in vivo is how much of the control response was suppressed. High values mean a response far below the control, low ones a response near the control. In the experiment listed under Canis familiaris [2], `CN1Cc2cc(C(=O)N3CCC(C4CCNCC4)CC3)ccc2NC(CC(=O)O)C1=O` (configuration not stated) had a Duration of 240 min. The same molecule gave an inhibition in vivo at 3 mg/kg in the experiment on Canis familiaris [3] of 90%. The inhibition in vivo at 0.3 mg/kg with Canis familiaris [4] worked out at 90%; in the experiment with Canis familiaris [6], 60%; in the experiment with Canis familiaris [7], 50%. Also, the Time in the experiment listed under Canis familiaris [5] was 5 min and 10 min. Further, the Ki in [1] worked out at 4 nM. The same molecule showed an IC50 in the experiment listed under Homo sapiens of 106 nM.

`O=C(O)CC1Nc2ccc(C(=O)N3CCC(C4CCNCC4)CC3)cc2CN(CCc2ccccc2)C1=O` (configuration not stated) yielded a Duration in the experiment listed under Canis familiaris [2] of 140 min. In addition, the inhibition in vivo at 0.3 mg/kg in the experiment on Canis familiaris [4] is 90%; in the experiment with Canis familiaris [8], 70%. Besides, the Time in the experiment listed under Canis familiaris [5] is 10 min and 30 min. In [1], this molecule displayed a Ki of 1.5 nM. In the experiment filed under Homo sapiens, the IC50 amounted to 20 nM.

In turn, `CN1C(=O)c2ccccc2SSc2ccccc2NC(=O)[C@H](CC(=O)O)NC(=O)CNC(=O)[C@@H]1CCCN=C(N)N` [SKF-107260] gave a 50% inhibitory concentration (IC50) in the experiment filed under Homo sapiens of 57 nM.

The molecule `N=C(N)c1cccc(NC(=O)c2ccc3c(c2)CN(CCc2ccccc2)C(=O)C(CC(=O)O)N3)c1` (configuration not stated) yielded a Ki in experiment [1] of 26 nM. For the same molecule, the IC50 in the experiment filed under Homo sapiens turned out to be 380 nM.

Turning to `N=C(N)c1ccc(NC(=O)c2ccc3c(c2)NC(CC(=O)O)C(=O)N(CCc2ccccc2)C3)cc1` (configuration not stated), the affinity in experiment [1], expressed as Ki, was 2.8 nM.

As to `CN(C(=O)c1ccc2c(c1)NC(CC(=O)O)C(=O)N(CCc1ccccc1)C2)c1ccc(C(=N)N)cc1` (configuration not stated), the Ki in experiment [1] came out at 1.6 nM. Besides, in the experiment listed under Homo sapiens, half-maximal inhibition (IC50) was put at 65 nM.
